This is a sample that favours compounds with a hit; in the whole collection about 2.1% have one here.
DENV2 CPE rescue – DENV2-induced cell death inhibition; DENV2-infected cells, cytopathic effect rescue, plate reader; CPE inhibition, % at 9.99 µM; hit rate 1.7% among 350,000; in the data active means CPE inhibition above about 20%, passing the limit was not always enough; inconclusive means no clear call, values can overlap the other calls; tested in BHK-21 cells;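 further: 0% = median of neutral control wells and 100% = median of positive control wells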
XiGFP reactiv – reactivates the inactive X chromosome in mouse fibroblasts; XiGFP mouse fibroblasts, % GFP-positive cells imaging, 3 d; cells co-treated with 5-aza-dC sensitizer; scaled so ellipticine positive control = 100%; activation, % at 7.58 µM; hit rate 0.055% among 360,000;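 active means mean normalized replicate activation at least 10% and every replicate at or above 10%; inconclusive means only one of the two criteria met; inactive means mean below 10% and not all replicates reach 10%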;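 further: 0% = median of on-plate neutral control wells and 100% = ellipticine 6 µM median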
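Material: SV40-immortalized XiGFP fibroblast cells, line 68-5-11 | Buffer or medium: DMEM containing 5-aza-dC | Dosing: One concentration, pinned | Times: 3 d treatment, 15 min room-temperature fixation | Controls: Ellipticine 6 µM positive control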
Statin myotox sup – protects C2C12 myotubes from simvastatin toxicity; ATP luminescence, 48 h; scaled: DMSO 0, geranylgeraniol control 100; rescue of ATP level, % at 7.49 µM; hit rate 0.78% among 330,000; AID 602340;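 active means mean ATP rescue above about 67%, or every replicate alone reaching that limit, limit read from the data, passing the limit was not always enough; inconclusive means no clear call, values can overlap the other calls; inactive means mean under the limit and some replicate under it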;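 further: myotubes were challenged with 10 µM simvastatin during compound exposure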
Cneo AK release – causes C. neoformans cell lysis. hit rate 0.2% among 360,000. adenylate kinase release luminescence, 4 h; normalised: neutral wells 0, clomiphene wells 100. AID 651654. lysis activity, % at 15 µM;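 active means mean lysis activity across replicates of at least 80%, whatever share of replicates individually reach that level; inactive means mean lysis activity below 80%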
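Material: C. neoformans cells; Schedule: 4 h static compound exposure, 37 °C, read 1 h post-reagent; Measured by: adenylate kinase release luminescence; Read-out: signal increase indicating cell lysis; Controls: Clomiphene as positive lysis control.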
* hit, by the source's call; ? = inconclusive; . = no result given; ! = a repeat was not active.

SMILES	DENV2 CPE rescue	XiGFP reactiv	Statin myotox sup	Cneo AK release
Cc1ccc(C(=O)NCCc2cc3ccc(C)c(C)c3[nH]c2=O)cc1[N+](=O)[O-]	50.1*	0.0	.	.
O=C1c2ccccc2/C(=C\c2ccc(Br)nc2)N1c1ccccc1	47.2*	-0.1	.	.
C[C@@H]1CN([C@@H](C)CO)C(=O)c2cc(NC(=O)CCCCCC(=O)Nc3ccccc3N)ccc2O[C@@H]1CN(C)C(=O)Nc1ccc(C(F)(F)F)cc1	-1.5	0.5	68.2*	57.0
C/C(=N/NC(=O)c1ccc2c(c1)OCO2)c1cccc(NC(=O)C(C)(C)C)c1	.	.	111.2*	2.9
CC(C)=CCOc1c2ccoc2cc2oc(=O)ccc12	125.2*	.	-13.1	-0.8
COc1ccccc1CNC(=O)C[C@H]1C[C@@H]2c3cc(N(C)C)ccc3O[C@@H]2[C@@H](CO)O1	6.9	0.2	-13.6	5.0
Cc1nc2nc(COc3ccccc3)nn2c(C)c1Cl	.	.	73.2*	-2.0
C[C@H]1CN([C@@H](C)CO)C(=O)c2cc(C#Cc3cccnc3)cnc2O[C@H]1CN(C)Cc1ccccc1	-4.1	-0.3	25.6	36.7
O=C(N[C@@H]1CC[C@H](CCn2cc(-c3ccccc3)nn2)O[C@H]1CO)c1ccccc1F	-5.2	0.4	8.2	-4.0
CC(C)NC(=O)Nc1ccc2c(c1)C(=O)N([C@H](C)CO)C[C@H](C)[C@@H](CN(C)C(=O)Nc1cccc3ccccc13)OCCCC[C@H](C)O2	6.4	0.0	.	-1.7
COc1cc2c3nnc(-c4ccc(F)cc4)c-3cn(Cc3ccc(F)cc3)c2cc1OC	3.9	2.9	-10.5	-1.8
CN1CCN(C(=O)C[C@@H]2CC[C@@H]3[C@H](COC[C@H](O)CN3Cc3ccc(Oc4ccccc4)cc3)O2)CC1	-0.2	0.4	11.9	-1.8
O=C(c1ccccc1)N1CC2(C1)[C@@H](c1ccccc1)[C@H](CO)N2C(=O)CC1CC1	-15.7	0.1	.	.
O=C1OC(=O)c2c(Br)c(Br)c(Br)c(Br)c21	38.9*	.	-6.7	2.6
CCCNC(=O)Nc1ccc2c(c1)OC[C@@H](C)N(Cc1ccncc1)C[C@H](C)[C@H](OC)CN(C)C2=O	-4.3	0.5	.	.
CCc1ccccc1OCCCCN1CCCC1	.	.	.	-1.9
CN1C[C@@H]2[C@@H]3C(=O)N(Cc4ccccc4)C(=O)[C@@H]3[C@](C)(C1=O)N2C(=O)c1ccc(C(F)(F)F)cc1	12.2	0.0	6.5	-3.2
C[C@H]1CN([C@@H](C)CO)C(=O)c2cc(NC(=O)Nc3ccc(F)cc3)ccc2O[C@@H]1CN(C)S(C)(=O)=O	-1.2	6.1	6.4	100.0*
Cc1c(Cl)cnc(NC(=O)COC(=O)Cc2coc3ccc4ccccc4c23)c1Cl	86.0*	0.0	.	-0.2
CCOc1cc(C(=O)Nc2cccc3ncccc23)cc(OCC)c1OCC	3.2	.	107.1*	-1.4
COc1ccc(NC(=O)NNS(=O)(=O)c2cc(C)ccc2C)cc1OC	2.3	0.0	.	-0.2
c1ccc(Cn2nnnc2CN2CCN(Cc3ccc4c(c3)OCO4)CC2)cc1	.	.	37.5	-0.3
O=C(O)[C@H]1[C@H](CO)[C@H]2Cn3c(ccc(/C=C/c4ccccc4)c3=O)[C@H]2N1C(=O)c1cnccn1	102.7*	-0.1	1.9	31.9
C[C@H](CO)N1C[C@H](C)[C@H](CN(C)Cc2ccc(-c3ccccc3)cc2)Oc2c(NC(=O)c3ccncc3)cccc2C1=O	4.6	0.1	-19.7	111.4*
CCCCN(C(=O)c1cc(-c2ccco2)nc2ccccc12)c1c(N)n(CCCC)c(=O)[nH]c1=O	108.7*	0.0	18.6	.
SMILES	DENV2 CPE rescue	XiGFP reactiv	Statin myotox sup	Cneo AK release
C[C@@H]1CN([C@@H](C)CO)C(=O)c2cc(C#CCN(C)C)cnc2O[C@H]1CN(C)C(=O)NC1CCCC1	-8.4	-0.3	60.9	0.7
C[C@@H]1CN([C@@H](C)CO)C(=O)c2cccc(NC(=O)Nc3ccc(C(F)(F)F)cc3)c2O[C@H]1CN(C)C(=O)Nc1ccc(C(F)(F)F)cc1	8.3	-0.1	-21.4	-0.9
C[C@H]1CN([C@@H](C)CO)C(=O)c2cccc(NC(=O)NC3CCCCC3)c2O[C@@H]1CN(C)S(=O)(=O)c1ccc(Cl)cc1	26.8*	-0.1	4.1	-0.2
CCCCN(C(=O)c1ccc(COc2ccccc2)o1)c1c(N)n(CC(C)C)c(=O)[nH]c1=O	?	0.0	5.7	-1.0
Cc1noc(C)c1S(=O)(=O)Nc1ccc2c(c1)C(=O)N([C@H](C)CO)C[C@@H](C)[C@H](CN(C)CC1CCCCC1)O2	-2.3	0.2	-1.6	-0.5
O=C1C=C(c2cccc(Cl)c2)C[C@@H](c2ccc3c(c2)OCO3)C1	.	-0.1	133.7*	-4.2

From PubChem BioAssay
